Data on two molecules can be found in article PMC5947295 (Clinical Pharmacology in Drug Development, 2018).

Read-outs that look alike come from different tables or passages of the source.

What is called Papp is a coefficient for how fast a substance crosses the barrier. The half-life is the time in which the quantity being followed falls by half. A higher half-life goes with slow loss. Broadly, the Cmax is the peak of the concentration-time curve.

The conditions of data set [1]: phase 2, small number of subjects; cited from earlier work.
Data set [2] concerns Caco‐2. The following applies: cited from earlier work.
Data set [3] deals with plasma and CSF Aβ peptides. The conditions noted are these: once‐weekly (70‐mg) dosing schedule; cited from earlier work.
Data set [4] can be described thus: Caco-2 permeability. The following applies: human. The class given is in vitro ADME. (Passage across Caco-2 layers is used to estimate intestinal permeability.)
For data set [5] the following is noted: elderly healthy subjects and patients with mild to moderate AD, up to 750 mg single dose or 150 mg multiple dose; cited from earlier work.
A short description of data set [6]: Phase 1 randomized 3-period crossover relative bioavailability study, plasma PK. The class given is in vivo. The conditions noted are these: both, human, po, 50 mg.
Data set [7] concerns BACE1. The conditions noted are these: read-out: In vitro 50% inhibitory concentration (IC50) for BACE1; cited from earlier work.
The test system of data set [8] is plasma, cerebrospinal fluid (CSF), and brain Aβ1–40, Aβ1–42, and sAPPβ concentrations. The conditions noted are these: dog; cited from earlier work.
Data set [9] shares this test system. The following applies: mouse; cited from earlier work.
Data set [10] relates to plasma Aβ peptides. The following applies: single dose at the highest dose studied, SAD study; cited from earlier work.
For data set [11] the following is noted: single oral dose of [14C]‐lanabecestat; cited from earlier work.
Data set [12] in a line: Safety and tolerability monitoring in the crossover study. The class given is in vivo, human. The following applies: healthy subjects. In short, it runs like this:
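Single oral 50 mg dose on days 1, 8 and 15 as 10 mL solution (5 mg/mL), tablet A or tablet B, with 7–10-day washout. Dosed after an overnight fast with 240 mL water, fasted to 4 h postdose. AEs, hematology, chemistry (ALT, AST, ALP), urinalysis, vitals, ECG, physical/neurological examination and C-SSRS were monitored throughout.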

For data set [13] the following is noted: cited from earlier work; for Cmax: single 150‐mg dose.
The test system of data set [14] is BACE1. The conditions noted are these: in vitro; cited from earlier work.
Data set [15] concerns plasma, cerebrospinal fluid (CSF), and brain Aβ1–40, Aβ1–42, and sAPPβ concentrations. The following applies: guinea pig; cited from earlier work.
Where [16] appears, read: single 50 mg dose, safety set n = 16.

As for `NC1=N[C@@]2(c3cc(NC(=O)c4ccc(F)cn4)ccc3F)COC[C@H]2CS1` [LY2886721], the “Liver safety finding that terminated clinical development” value in [1] is recorded as “elevations in circulating liver‐enzyme activity”.
As to `CC#Cc1cncc(-c2ccc3c(c2)[C@@]2(N=C(C)C(N)=N2)[C@]2(CC[C@H](OC)CC2)C3)c1` [lanabecestat, [1r,1′R,4R]‐4‐methoxy‐5″‐methyl‐6′‐[5‐(prop‐1‐yn‐1‐yl)pyridin‐3‐yl]‐3′H‐dispiro[cyclohexane‐1,2′‐indene‐1′,2″‐imidazol]‐4″‐amine], the “Mean Caco‐2 apical‐to‐basolateral Papp permeability” value in data set [2] was 34.8 × 10^‐6 cm/s. Also, in [3], the “Suppression of plasma and CSF Aβ peptides” value is given as “prolonged suppression”. Further, the Papp in data set [4] was more than 10 ×10⁻⁶ cm/s. Moreover, the Safety and tolerability result in data set [5] was “no safety or tolerability concerns”. In data set [6], the half-life is approximately 16 h. The IC50 in data set [7] is 600 pM. Besides, in data set [8], the “Plasma, CSF and brain Aβ1–40, Aβ1–42 and sAPPβ concentrations” value (“Plasma … Aβ1–42 and sAPPβ concentrations” for short) is listed as “robustly reduced”. Moreover, in data set [9], the “Plasma … Aβ1–42 and sAPPβ concentrations” value was “robustly reduced”. For the same molecule, the “Duration of suppression of plasma Aβ peptides” value in data set [10] was “up to 3 weeks”. In addition, in data set [11], the “Radioactive dose recovered in feces” value is recorded as 74% and the “Radioactive dose recovered in urine” value is recorded as 25%. Further, the Tolerability result in data set [12] (single 50 mg dose as solution or tablet) is given as “well tolerated”. The “Severity of adverse events” value in data set [12] (single 50 mg dose) is listed as “mild”. The “Subjects reporting adverse events” value in [12] (single 50 mg dose, 16 subjects) was 37.5%. Besides, in data set [12] (setting [16]), the “Number of subjects with ≥1 TEAE” value is 6 (37.5) n (%), the “TEAE: Dizziness” value was 1 (6.3) n (%), the “TEAE: Dry skin” value is 2 (12.5) n (%) and the “TEAE: Headache” value is 2 (12.5) n (%). Moreover, in [12] (setting [16]), the “TEAE: URTI” value was 1 (6.3) n (%). Also, the “Changes in liver‐related clinical chemistry parameters” value in [12] (single 50 mg doses) was “no significant changes”. Further, the Cmax in data set [13] (fasted) is 701 ng/mL. Also, the Cmax in [13] (fed) is given as 499 ng/mL. In data set [13] (food intake), the “Effect of food intake on AUC” value was “minimal effect” and the “tmax with food intake (later tmax)” value is approximately 2 h. For the same molecule, the “Off‐rate from BACE1, half‐life” value in [14] is “approximately 9 hours”. Moreover, the “Plasma … Aβ1–42 and sAPPβ concentrations” value in [15] was “robustly reduced”.
